# Active and inactive are the calls of the source. The calls are words filed in the database; no cut-off is given here.
# Key:
# MDA-MB-231 = assay: Cytotoxicity against human MDA-MB-231 cells assessed as reduction in cell viability after 72 hrs by MTT assay; assay type: cell-based; details: MDA-MB-231, 72 h
# Summary of the method: (§1)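 MTT viability: MDA-MB-231 and HepG2 cells (kept in DMEM with 10% FBS) were seeded at 5000/well and allowed to adhere overnight. They were exposed to 0.001–100 μM for 72 h, then given MTT 1 mg/mL in PBS pH 7.4 for 2 h. Formazan was dissolved in DMSO and A570 read. IC50 was taken from dose-response curves.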
# HepG2 = assay: Cytotoxicity against human HepG2 cells assessed as reduction in cell viability after 72 hrs by MTT assay; assay type: cell-based; details: HepG2, 72 h; summary of the method: as §1
# Staphylococcus aureus [1] = assay: Antibacterial activity against methicillin-resistant Staphylococcus aureus ATCC 43300 assessed as bacterial growth inhibition incubated for 20 hrs by broth dilution method; assay type: functional
# Summary of the method: (§2)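 Broth microdilution: 0.5 McFarland suspension from an overnight culture, diluted 1:100 in cation-adjusted Mueller Hinton broth (CAMHB), given serial dilutions of test agent for 20 h at 37 °C. MIC is the lowest concentration with no visible growth.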
# Staphylococcus aureus [2] = assay: Antibacterial activity against vancomycin-intermediate resistant Staphylococcus aureus Mu50 ATCC 700699 assessed as bacterial growth inhibition by measuring fold increase in MIC between 5 to 7 passages by broth dilution method; assay type: functional
# Staphylococcus aureus [3] = assay: Bacteriostatic activity against methicillin-susceptible Staphylococcus aureus ATCC 25923 assessed as reduction in bacterial metabolism at 0.25 to 1 times of MIC incubated for 1 hr by C12-resazurin dye based fluorescence assay; assay type: functional, organism-based
# Staphylococcus aureus [4] = assay: Induction of membrane permeabilization in methicillin-susceptible Staphylococcus aureus ATCC 25923 assessed as cell viability at 1 to 5 times of MIC incubated for 5 mins by SYTO9 and PI staining based fluorescence assay; assay type: functional, organism-based
# Summary of the method: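 S. aureus […] was grown to OD600 0.4 in LB, washed with PBS and resuspended in 100 mM potassium phosphate pH 7.0 with 5 mM MgSO4. […] Controls were DMSO 5% and nisin 25 μg/mL. SYTO 9/propidium iodide staining ran 15 min at r.t. in the dark, and the green/red ratio (ex 485; em 535/595 nm) was read. Data are mean ± SEM, n = 3.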
# Acinetobacter baumannii = assay: Antibacterial activity against Acinetobacter baumannii ATCC 19606 assessed as zone of inhibition by disc diffusion method; assay type: functional
# Staphylococcus aureus [5] = assay: Bactericidal activity against Vancomycin-resistant Staphylococcus aureus HIP11714 assessed as bacterial killing incubated for over night; assay type: functional
# Summary of the method: (§3)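 For MBC, 5 μL from each well was spotted on agar and incubated overnight; MBC is the lowest concentration with no visible growth. Ratio taken as MBC over MIC.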
# Pseudomonas aeruginosa = assay: Antibacterial activity against Pseudomonas aeruginosa ATCC 15422 assessed as zone of inhibition by disc diffusion method; assay type: functional
# Staphylococcus aureus [6] = assay: Antibacterial activity against methicillin-susceptible Staphylococcus aureus ATCC 25923 in presence of glutathione; assay type: functional
# Summary of the method: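 Broth microdilution MIC: a 0.5 McFarland suspension from overnight culture was diluted 1:100 in cation-adjusted Mueller Hinton broth supplemented with glutathione 100 μM. It was exposed to serial dilutions for 20 h at 37 °C. MIC was taken as the lowest concentration with no visible growth.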
# Staphylococcus aureus [7] = assay: Bacteriostatic activity against methicillin-susceptible Staphylococcus aureus ATCC 25923 assessed as reduction in colony forming unit at 1 times of MIC measured up to 4 hrs by time kill assay; assay type: functional, organism-based; details: time hrs <=4
# Summary of the method: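 Time-kill: a 1:100 dilution of 0.5 McFarland S. aureus […] suspension was exposed to 0, 1 and 4× MIC. At 0, 1, 2 and 4 h, samples were serially diluted in PBS and plated on MHA. CFU were counted after 30 h incubation.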
# [8] = tested on: Staphylococcus epidermidis; assay: Antibacterial activity against Staphylococcus epidermidis ATCC 14990 assessed as zone of inhibition by disc diffusion method; assay type: functional
# Staphylococcus aureus [9] = assay: Antibacterial activity against vancomycin-resistant Staphylococcus aureus HIP11714 assessed as bacterial growth inhibition by measuring fold increase in MIC between 5 to 7 passages by broth dilution method; assay type: functional
# Staphylococcus aureus [10] = assay: Ration of MBC to MIC against Vancomycin-resistant Staphylococcus aureus HIP11714; assay type: functional; summary of the method: as §3
# Staphylococcus aureus [11] = assay: Induction of intracellular oxidant species generation in Staphylococcus aureus ATCC 25923 after 1 hr by colorimetric based NBT assay; assay type: functional, organism-based
# Summary of the method: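 Cells at OD600 1.5 in HBSS mixed with 1 mg/mL aqueous NBT and agent (added from 2 mM stock) or DMSO/water, shaken for 1 h at 37 °C. Stopped with 0.1 M HCl and centrifuged; pellet formazan solubilized in DMSO/KOH/HBSS and read at OD560.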
# Staphylococcus aureus [12] = assay: Antibacterial activity against methicillin-susceptible Staphylococcus aureus ATCC 25923 assessed as zone of inhibition by disc diffusion method; assay type: functional
# Staphylococcus aureus [13] = assay: Ratio of MBC to MIC against methicillin-resistant Staphylococcus aureus ATCC 43300; assay type: functional; summary of the method: as §3
# Staphylococcus aureus [14] = assay: Antibacterial activity against vancomycin-resistant Staphylococcus aureus clinical isolate 10 assessed as bacterial growth inhibition after 20 hrs by broth microdilution assay; assay type: functional; summary of the method: as §2
# Staphylococcus aureus [15] = assay: Antibacterial activity against heterogeneous vancomycin-intermediate Staphylococcus aureus Mu3 ATCC 700698 assessed as inhibition of bacterial growth between 2 and 4 passages at 0.5 times of MIC incubated for 20 hrs by resistant development assay; assay type: functional, organism-based
# Summary of the method: (§4)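 Serial passage with hVISA Mu3, VISA and VRSA strains grown at 0.5× MIC of agent (± equimolar vancomycin). […] MIC was read visually at each passage.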
# Staphylococcus aureus [16] = assay: Bacteriostatic activity against methicillin-susceptible Staphylococcus aureus ATCC 25923 assessed as reduction in glucose metabolism measured at 0.5 hr interval for 15 hrs by phenol red based microplate reader assay; assay type: functional, organism-based
# Summary of the method: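 Glucose acidification: an OD600 1.0 suspension of S. aureus […] in HBSS was mixed with phenol red (70 μM stock) and test agent added from a 2 mM stock. Controls were DMSO vehicle and water. OD560 was read every 0.5 h for 15 h at 37 °C.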
# Staphylococcus aureus [17] = assay: Antibiofilm activity against methicillin-resistant Staphylococcus aureus assessed as disruption of preformed biofilm at 1 to 5 times of MIC incubated for 20 hrs by crystal violet staining based assay; assay type: functional, organism-based
# Staphylococcus aureus [18] = assay: Antibacterial activity against heterogeneous vancomycin-intermediate Staphylococcus aureus Mu3 ATCC 700698 assessed as bacterial growth inhibition incubated for 20 hrs by broth dilution method; assay type: functional; summary of the method: as §2
# Staphylococcus aureus [19] = assay: Antibacterial activity against heterogeneous vancomycin-intermediate resistant Staphylococcus aureus Mu3 ATCC 700698 assessed as zone of inhibition by disc diffusion method; assay type: functional
# Enterococcus faecium = assay: Antibacterial activity against vancomycin-resistant Enterococcus faecium ATCC 700221 assessed as zone of inhibition by disc diffusion method; assay type: functional
# Staphylococcus aureus [20] = assay: Antibacterial activity against vancomycin-resistant Staphylococcus aureus HIP11714 assessed as zone of inhibition by disc diffusion method; assay type: functional
# Staphylococcus aureus [21] = assay: Antibacterial activity against methicillin-susceptible Staphylococcus aureus ATCC 25923 assessed as inhibition of bacterial growth at 1 to 2 times of MIC after 20 hrs; assay type: functional, organism-based
# Staphylococcus aureus [22] = assay: Antibacterial activity against heterogeneous vancomycin-intermediate Staphylococcus aureus Mu3 ATCC 700698 assessed as bacterial growth inhibition measured between 5 to 7 passages by broth dilution method; assay type: functional; summary of the method: as §4
smiles,measurement,setting,value
CCCCCCCCSSc1ccccn1,IC50,MDA-MB-231,74.9 µM
same,IC50,HepG2,≥ 100 µM
same,MIC,Staphylococcus aureus [1],6.25 µM
same,fold change (FC),Staphylococcus aureus [2],>2
same,Activity,Staphylococcus aureus [3],Active
same,Activity,Staphylococcus aureus [4],inactive
same,diameter of the inhibition zone (DIZ),Acinetobacter baumannii,0 mm
same,MBC,Staphylococcus aureus [5],> 50 µM
same,diameter of the inhibition zone (DIZ),Pseudomonas aeruginosa,0 mm
same,MIC,Staphylococcus aureus [6],50 µM
same,Activity,Staphylococcus aureus [7],Active
same,diameter of the inhibition zone (DIZ),[8],46 mm
same,fold change (FC),Staphylococcus aureus [9],>2
same,Ratio,Staphylococcus aureus [10],>8
same,Activity,Staphylococcus aureus [11],Active
same,diameter of the inhibition zone (DIZ),Staphylococcus aureus [12],30 mm
same,Ratio,Staphylococcus aureus [13],>8
same,MIC50,Staphylococcus aureus [14],6.25 µM
same,MIC90,Staphylococcus aureus [14],12.5 µM
same,Activity,Staphylococcus aureus [15],Active
same,Activity,Staphylococcus aureus [16],Active
same,Activity,Staphylococcus aureus [17],Dose-dependent effect
same,MIC,Staphylococcus aureus [18],12.5 µM
same,diameter of the inhibition zone (DIZ),Staphylococcus aureus [19],37 mm
same,diameter of the inhibition zone (DIZ),Enterococcus faecium,12 mm
same,diameter of the inhibition zone (DIZ),Staphylococcus aureus [20],38 mm
same,Activity,Staphylococcus aureus [21],Active
same,MIC,Staphylococcus aureus [22],> 50 µM
